Test results taken from ChEMBL document CHEMBL1123382, “Potential tumor- or organ-imaging agents. 27. Polyiodinated 1,3-disubstituted and 1,2,3-trisubstituted triacylglycerols” (J Med Chem, 1986).
Values joined by “and” are separate entries in the source; they are usually repeats but may differ in a detail not shown here. Equal values may be shown once.

Tests used:
Rattus norvegicus [1] = experiment: Biodistribution in Rat blood after 30 minutes of iv administration; per g of tissue; type: ADME, organism-based; conditions: in vivo, 0.5 h
In short: (§1)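 125I-labeled compound solubilized in normal saline with Tween-20 and given iv to rats, about 5-30 μCi (9-83 μg) per animal. Three to five rats per time point. Rats killed by exsanguination under ether anesthesia at 5 min, 30 min or 24 h. Organs minced, blotted free of blood and counted for radioiodine. Lines with "per g" are % administered dose per gram ± SEM.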

Rattus norvegicus [2] = experiment: Compound was evaluated for the lipid soluble radioactivity extracted from rat liver at 0.5 hr after intravenous administration.; type: functional
In short: (§2)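 Liver and plasma taken 0.5 or 24 h after iv dosing of 125I-labeled compound in rats (n = 3-5). Extracted by a modified Folch procedure; value is % lipid (CHCl3/MeOH)-extractable radioactivity ± SEM. Extracts run on TLC in hexane/ethyl acetate 5:2 against unlabeled standard, then 1-cm strips counted to give % parent compound.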

Rattus norvegicus [3] = experiment: Biodistribution in Rat blood after 24 hours of iv administration; per g of tissue; type: ADME, organism-based; conditions: in vivo; in short: as §1
Rattus norvegicus [4] = experiment: Biodistribution in Rat liver after 24 hours of iv administration; per g of tissue; type: ADME, organism-based; conditions: in vivo; in short: as §1
Rattus norvegicus [5] = experiment: Compound (125I labeled)was evaluated for the total radioactivity in low-density lipoprotein 5 min after intravenous administration.; type: functional
In short: (§3)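 Rat plasma taken 5 or 30 min after iv dosing of 125I-labeled compound (saline/Tween-20) and run on polyacrylamide gel electrophoresis. Gels sectioned and each section gamma-counted. Radioactivity in each band (stacking gel, lipoproteins, albumin, below-albumin) is given as % of total radioactivity applied to the gel.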

Rattus norvegicus [6] = experiment: Compound (125I labeled) was evaluated for the total radioactivity in high-density lipoprotein, at 30 min after intravenous administration.; type: functional; in short: as §3
Rattus norvegicus [7] = experiment: Compound was evaluated for the lipid soluble radioactivity extracted from rat plasma at 24 hr after intravenous administration.; type: functional; in short: as §2
Rattus norvegicus [8] = experiment: Compound (125I labeled) was evaluated for the total radioactivity in stacking gel at 30 min after intravenous administration.; type: functional; in short: as §3
Rattus norvegicus [9] = experiment: Biodistribution in Rat lung after 24 hours of iv administration; per g of tissue; type: ADME, organism-based; conditions: in vivo; in short: as §1
Rattus norvegicus [10] = experiment: (§4) Biodistribution in Rat liver after 30 minutes of iv administration; per g of tissue; type: ADME, organism-based; conditions: in vivo, 0.5 h; in short: as §1
Rattus norvegicus [11] = experiment: Compound (125I labeled) was evaluated for the total radioactivity in low-density lipoprotein, at 30 min after intravenous administration.; type: functional; in short: as §3
Rattus norvegicus [12] = experiment: Liver radioactivity after iv administration of compound (5 min) in rats; type: functional, organism-based
In short: (§5)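 Rats (3-5 per time point) dosed iv with about 5-30 μCi (9-83 μg) of 125I-labeled compound in saline containing Tween-20. Killed by exsanguination under ether at 5 min, 30 min or 24 h. Liver removed, minced, blotted and counted. Values are % administered dose per organ, based on each animal's actual liver weight, ± SEM.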

Rattus norvegicus [13] = experiment: Biodistribution in Rat lung after 5 minutes of iv administration; per g of tissue; type: ADME, organism-based; conditions: in vivo; in short: as §1
Rattus norvegicus [14] = experiment: Liver radioactivity after iv administration of compound (24 h) in rats; type: functional, organism-based; in short: as §5
Rattus norvegicus [15] = experiment: Compound (125I labeled) was evaluated for the total radioactivity in albumin at 30 min after intravenous administration.; type: functional; set-up: concentration or dose not given beside the values; in short: as §3
Rattus norvegicus [16] = experiment: Biodistribution in Rat blood after 5 minutes of iv administration; per g of tissue; type: ADME, organism-based; conditions: in vivo; in short: as §1
Rattus norvegicus [17] = experiment: Compound (125I labeled) was evaluated for the total radioactivity in stacking gel 5 min after intravenous administration.; type: functional; in short: as §3
Rattus norvegicus [18] = experiment: Compound was evaluated for the lipid soluble radioactivity extracted from rat plasma at 0.5 hr after intravenous administration.; type: functional; in short: as §2
Rattus norvegicus [19] = experiment: Biodistribution in Rat lung after 30 minutes of iv administration; per g of tissue; type: ADME, organism-based; conditions: in vivo, 0.5 h; in short: as §1
Rattus norvegicus [20] = experiment: Evaluated for the total radioactivity in below albumin at 30 min after intravenous administration.; type: functional; in short: as §3
Rattus norvegicus [21] = experiment: Biodistribution in Rat liver after 5 minutes of iv administration; per g of tissue; type: ADME, organism-based; conditions: in vivo; in short: as §1
Rattus norvegicus [22] = experiment: Biodistribution in Rat heart after 24 hours of iv administration; per g of tissue; type: ADME, organism-based; conditions: in vivo; in short: as §1
Rattus norvegicus [23] = experiment: Liver radioactivity after iv administration of compound (30 min) in rats; type: functional, organism-based; in short: as §5
Rattus norvegicus [24] = experiment: Compound (125I labeled) was evaluated for the total radioactivity in high-density lipoprotein 5 min after intravenous administration.; type: functional; in short: as §3
Rattus norvegicus [25] = experiment: Biodistribution in Rat heart after 5 minutes of iv administration; per g of tissue; type: ADME, organism-based; conditions: in vivo; in short: as §1
Rattus norvegicus [26] = experiment: Compound was evaluated for the lipid soluble radioactivity extracted from rat liver at 24 hr after intravenous administration.; type: functional; in short: as §2
Rattus norvegicus [27] = experiment: as §4; type: ADME, organism-based; conditions: in vivo, 0.5 h; in short: as §1; remark: listed apart in the source
Rattus norvegicus [28] = experiment: Biodistribution in Rat heart after 30 minutes of iv administration; per g of tissue; type: ADME, organism-based; conditions: in vivo, 0.5 h; in short: as §1
Rattus norvegicus [29] = experiment: Compound (125I labeled) was evaluated for the total radioactivity in albumin 5 min after intravenous administration.; type: functional; set-up: concentration or dose not given beside the values; in short: as §3

**Q.** Which Biodistribution (Rattus norvegicus [1]) does the source give for `CCCCCCCCCCCCCCCC(=O)OC(COC(=O)Cc1c(I)cc(I)c(N)c1I)COC(=O)Cc1c(I)cc(I)c(N)c1I` here?
**A.** 2.62%

**Q.** What about the Extracted (Rattus norvegicus [2]) of the same molecule?
**A.** 90.5%

**Q.** And the Parent compound (Rattus norvegicus [2])?
**A.** 89.5%

**Q.** What about the Biodistribution (Rattus norvegicus [3]) of the same molecule?
**A.** 0.12%

**Q.** And the Biodistribution (Rattus norvegicus [4])?
**A.** 0.11% and 1.39%

**Q.** And the Total radioactivity (Rattus norvegicus [5])?
**A.** 39%

**Q.** And the Total radioactivity (Rattus norvegicus [6])?
**A.** 42%

**Q.** What about the Extracted (Rattus norvegicus [7]) of the same molecule?
**A.** 67%

**Q.** And the Parent compound (Rattus norvegicus [7])?
**A.** 60.8%

**Q.** And the Total radioactivity (Rattus norvegicus [8])?
**A.** 16.6%

**Q.** And the Biodistribution (Rattus norvegicus [9])?
**A.** 0.13%

**Q.** And the Biodistribution (Rattus norvegicus [10])?
**A.** 7.62%

**Q.** And the Total radioactivity (Rattus norvegicus [11])?
**A.** 35.1%

**Q.** And the Radioactivity (Rattus norvegicus [12])?
**A.** 38.8

**Q.** And the Biodistribution (Rattus norvegicus [13])?
**A.** 1.13%

**Q.** And the Radioactivity (Rattus norvegicus [14])?
**A.** 10.3

**Q.** What about the Total radioactivity (Rattus norvegicus [15]) of the same molecule?
**A.** 3.9%

**Q.** And the Biodistribution (Rattus norvegicus [16])?
**A.** 4.75%

**Q.** What about the Total radioactivity (Rattus norvegicus [17]) of the same molecule?
**A.** 18.7%

**Q.** And the Extracted (Rattus norvegicus [18])?
**A.** 82.7%

**Q.** And the Parent compound (Rattus norvegicus [18])?
**A.** 82.8%

**Q.** And the Biodistribution (Rattus norvegicus [19])?
**A.** 0.73%

**Q.** And the Total radioactivity (Rattus norvegicus [20])?
**A.** 3.2% and 2.4%

**Q.** What about the Biodistribution (Rattus norvegicus [21]) of the same molecule?
**A.** 0.54% and 5.53%

**Q.** And the Biodistribution (Rattus norvegicus [22])?
**A.** 0.05%

**Q.** What about the Radioactivity (Rattus norvegicus [23]) of the same molecule?
**A.** 57.2

**Q.** And the Total radioactivity (Rattus norvegicus [24])?
**A.** 34.7%

**Q.** What about the Biodistribution (Rattus norvegicus [25]) of the same molecule?
**A.** 0.64%

**Q.** And the Extracted (Rattus norvegicus [26])?
**A.** 80.1%

**Q.** And the Parent compound (Rattus norvegicus [26])?
**A.** 68.8%

**Q.** What about the Biodistribution (Rattus norvegicus [27]) of the same molecule?
**A.** 7.62%

**Q.** What about the Biodistribution (Rattus norvegicus [28]) of the same molecule?
**A.** 0.32%

**Q.** And the Total radioactivity (Rattus norvegicus [29])?
**A.** 4.5%
